Columns and labels:
aldosterone and cortisol = conditions: cited from earlier work
[1] = tested on: blood pressure, ACTH-stimulated cortisol; conditions: primary hypertension, all doses tested; cited from earlier work
plasma aldosterone = test: Basal plasma aldosterone concentration; assay type: in vivo, human; conditions: multiple dose, model estimate (CV%)
serum K+ [2] = test: Oral K+ challenge Day 7: serum K+ and K+ renal clearance; assay type: in vivo, human
How it was run: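 On Day 7 of once-daily oral dosing, healthy adults received an oral 40 mEq K+ load 3 h post-dose. Dietary K+ that day was cut by 40 mEq to hold daily intake at 125 mEq. Serum K+ was followed for 5 h post-challenge, and Cavg was taken over 5 h. Renal clearance = urinary excretion / serum AUC. Post-challenge K+ was fitted with a hyperbolic Emax model (additive above placebo).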

urinary K+ excretion = test: 24-hour urinary K+ excretion Days 3 and 7; assay type: in vivo, human; conditions: spironolactone 25 mg/d
[3] = tested on: plasma aldosterone, corticosterone, 11-deoxycorticosterone; test: IV ACTH challenge Day 8: plasma aldosterone and precursors; assay type: in vivo, human
How it was run: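 After 8 days of oral once-daily dosing in healthy adults, an IV ACTH challenge was given 1 h post-dose on Day 8. Plasma aldosterone, corticosterone and 11-deoxycorticosterone were drawn at −15 min (baseline) and at 30 and 60 min post-challenge. Read-out was change from pre-challenge, averaged over 30 and 60 min. Stimulated aldosterone was fitted with a hyperbolic Imax model against dose and plasma drug level.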

serum K+ [4] = test: Basal serum potassium after multiple dosing; assay type: in vivo, human; conditions: model estimate (CV%)
urine aldosterone = test: 24-hour urine aldosterone excretion after multiple dosing; assay type: in vivo, human; conditions: spironolactone 25 mg/d
How it was run: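 Once-daily oral dosing for 8 days in healthy adults (0.1–100 mg; solution in degassed Sprite; double-dummy with an MR antagonist capsule). Urine pooled over 24 h from pre-dose Day 3 to pre-dose Day 4, and from pre-dose Day 7 to pre-dose Day 8, and assayed for aldosterone. Data ln-transformed and fitted with a mixed model (fixed treatment and period, random subject). Ratios of LS geometric means with 90% CIs.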

[5] = tested on: plasma cortisol and 11-deoxycortisol (CYP11B1); test: IV ACTH challenge Day 8: plasma cortisol and 11-deoxycortisol; assay type: in vivo, human; conditions: spironolactone 25 mg/d
How it was run: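 IV ACTH challenge 1 h after the Day 8 oral dose, following daily dosing at 0.1–100 mg in healthy adults (crossover with placebo and an MR antagonist). Plasma cortisol and 11-deoxycortisol were drawn at −15, 30 and 60 min. Read-out was mean change from pre-challenge, with cortisol expressed as the average post-challenge concentration over the 1-h period.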

[6] = Safety and tolerability in healthy subjects; assay type: in vivo, human; conditions: multiple administration, ASEB
How it was run: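 Two studies in healthy adults confined to the unit: a single ascending oral dose (0.1–300 mg) and once-daily dosing for 8 days (0.1–100 mg) with placebo and an MR antagonist in double-dummy crossover. Safety covered vital signs, ECG, and hepatic and renal laboratory tests. Blood pressure was taken repeatedly over Days 3 and 7. Average MAP = area under the MAP–time curve to 24 h divided by 24 h.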

[7] = cited from earlier work

N#Cc1ccc([C@H]2CCc3cncn32)c(F)c1 [LCI699]
plasma and 24-h urinary aldosterone (aldosterone and cortisol; Na+-depleted healthy volunteers, dose-dependent): decreased both plasma and 24-h urinary aldosterone
ACTH-stimulated aldosterone elevation (aldosterone and cortisol; all three doses (0.5, 1 and 3 mg)): inhibited ACTH-stimulated aldosterone elevation
ACTH-stimulated cortisol production (aldosterone and cortisol; higher dose of 3 mg): significantly inhibited ACTH-stimulated cortisol production
ACTH-stimulated cortisol production [1]: significantly inhibited ACTH-stimulated cortisol production

CC(=O)S[C@@H]1CC2=CC(=O)CC[C@]2(C)[C@H]2CC[C@@]3(C)[C@@H](CC[C@@]34CCC(=O)O4)[C@H]12 [Spironolactone]
Spironolactone (50 mg) effect on PAC (plasma aldosterone): 49 (19%) pg/ml
average serum K+ over 5 h post oral K+ challenge (Cavg, mean±SD) (serum K+ [2]; spironolactone 25 mg/d, Day 7): 4.5 ± 0.2 mmol/L
Spironolactone (50 mg) effect on K+ (serum K+ [2]; stimulated, post-K+ challenge, model estimate (CV%)): 0.09 (68%) mM
24-hour urinary K+ excretion (mean±SD) (urinary K+ excretion; Day 3, placebo 99±19): 97 ± 20 mmol
24-hour urinary K+ excretion (mean±SD) (urinary K+ excretion; Day 7, placebo 110±23): 117 ± 17 mmol
effect on PAC following the ACTH challenge ([3]; spironolactone 25 mg/d, Day 8): no effect on PAC
Spironolactone (50 mg) effect on PAC ([3]; stimulated, post-ACTH, model estimate (CV%)): 18 (89%) pg/ml
Spironolactone (50 mg) effect on K+ (serum K+ [4]): 0.02 (232%) mM
effect on urine aldosterone excretion (urine aldosterone): elevated urine aldosterone excretion
plasma cortisol after ACTH challenge compared to placebo [5]: No differences
effects on mean arterial pressure (MAP) [6]: no clear effects

C[C@]12CCC(=O)C=C1CC[C@@H]1[C@@H]2[C@@H](O)C[C@]2(C=O)[C@@H](C(=O)CO)CC[C@@H]12 [aldosterone]
disappearance half-life of radiolabeled aldosterone [7]: 35 min

Reference: publication PMC5843917 (Journal of the Renin-Angiotensin-Aldosterone System: JRAAS, 2017)
